Our source for the MIC values is ChEMBL document CHEMBL2040749, “Novel polycyclic 'cage'-1,2-diamines as potential anti-tuberculosis agents” (2012).

In the experiment the test system is Mycobacterium tuberculosis. Nature of the experiment: Antitubercular activity against Mycobacterium tuberculosis H37Rv ATCC 25177after 21 days by BACTEC MGIT 960 method. The format is functional. The settings on record: 504 h. The procedure, abridged:
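Compounds dissolved in 100% methanol (10 mg/mL stock), sonicated, filter-sterilised, diluted in sterile water; twofold serial dilutions, working range 8 to 0.125 µg/mL. Strains grown in Middlebrook 7H9 + OADC at 37 °C; inoculum adjusted to McFarland 1, diluted tenfold to 10^5 CFU/mL into MGIT tubes. Drug-free control received a 1:100 inoculum. MIC is the lowest dilution negative when the control turns positive. Triplicate.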

The structures appear in SMILES notation.

Broadly, the MIC is the lowest concentration that inhibits growth of the organism.

Compound `CC(C)=CCC/C(C)=C/CNCCNC1C2CC3CC(C2)CC1C3.Cl.Cl` (stereo not drawn) had a minimum inhibitory concentration (MIC) of 0.5 µg/mL.
Compound `CC(C)=CCC/C(C)=C/CNC(=O)CN1[C@H]2C3C4CC5C6C4C2C6[C@@]1(O)C53` (mixture of isomers) showed an MIC of 1 µg/mL.
As for `CC(C)=CCC/C(C)=C/CNCC(=O)N[C@]12O[C@H]3C4C5CC(C6C5C3C61)C42` (mixture of isomers), the minimum inhibitory concentration (MIC) is 1 µg/mL.
`CC(C)=CCC/C(C)=C/CNCCN[C@@H]1C2C3CC4C5C3CC2C5C41.Cl.Cl` (mixture of isomers) showed an MIC of 1 µg/mL.
The compound `CC(C)=CCC/C(C)=C/CNCCN[C@]12O[C@H]3C4C5CC(C6C5C3C61)C42.Cl.Cl` (mixture of isomers) came in with an MIC of 1 µg/mL.
As for `CC(C)=CCC/C(C)=C/CNCCN[C@@H]1C2C3CC4C5C3C1C5[C@@H](O)C42.Cl.Cl` (mixture of isomers), 0.5 µg/mL was the least that counted as inhibitory (MIC).
With `CC(C)=CCC/C(C)=C/CNCCN1[C@H]2C3C4CC5C6C4C2C6[C@@]1(O)C53.Cl.Cl` (mixture of isomers) the figure was 1 µg/mL; with `CC(C)=CCC/C(C)=C/CNCCNC1C2C3CC4C5CC(C42)C1C53.Cl.Cl` (racemic), 0.5 µg/mL.
